Test results reported in ChEMBL document CHEMBL1141109, “Synthesis of an estrogen receptor beta-selective radioligand: 5-[18F]fluoro-(2R,3S)-2,3-bis(4-hydroxyphenyl)pentanenitrile and comparison of in vivo distribution with 16alpha-[18F]fluoro-17beta-estradiol” (J Med Chem, 2005).
Blank lines part the entries; values can stand above or below the compound they belong to.

Tests used:
[1] = Biodistribution of [18F]FEDPN in rat bone after 1 h block when given in tail vein; (n=5); assay type: ADME, organism-based, Bone element; conditions: in vivo, iv
How it was run: (§1)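 Immature female Sprague–Dawley rats (<25 days old) under isoflurane/O2 got 20 µCi tracer in 150 µL 20% ethanol/saline by tail vein. […] Rats were killed at 30 min, 1 h or 2 h. Organs were blotted, weighed and gamma-counted against an injectate standard. Data are %ID/g ± SD, five rats per point.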

[2] = Biodistribution of [18F]FEDPN in beta estrogen receptor knock out mouse lung after 2 h; (n=3); assay type: ADME, organism-based; conditions: in vivo
How it was run: (§2)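 αERKO and βERKO mice, staged by daily vaginal smears and kept on estrogen-free chow, were studied in a nonestrous stage. Each mouse received 11 μCi of tracer in 130 μL of 10% ethanol/saline. Mice were killed at 30 min, 1 h or 2 h (n = 3 each). Organs were removed, blotted, weighed and gamma-counted against an injectate standard. Uptake is given as %ID/g ± SD.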

[3] = Biodistribution of [18F]FEDPN in alpha estrogen receptor knock out mouse bone after 1 h; (n=3); assay type: ADME, organism-based, Bone element; conditions: in vivo
How it was run: (§3)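 ERKO female mice (αERKO or βERKO), rested 48 h after shipping, placed on estrogen-free chow, and staged by daily vaginal smears. Injected in a nonestrous stage with 11 µCi [18F]FEDPN in 130 µL of 10% ethanol/saline. Killed at 30 min, 1 h or 2 h. Organs counted and reported as %ID/g ± SD, three animals per point.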

[4] = Biodistribution of [18F]FEDPN in alpha estrogen receptor knock out mouse spleen after 2 h; (n=3); assay type: ADME, organism-based; conditions: in vivo; how it was run: as §2
[5] = Biodistribution of [18F]FEDPN in beta estrogen receptor knock out mouse kidney after 30 min; (n=3); assay type: ADME, organism-based; conditions: in vivo, 0.5 h; how it was run: as §2
[6] = Biodistribution of [18F]-FEDPN in alpha estrogen receptor knock out mouse ovaries after 1 h; (n=3); assay type: ADME, organism-based, Female gonad; conditions: in vivo; how it was run: as §3
[7] = Biodistribution of [18F]FEDPN in alpha estrogen receptor knock out mouse ovaries after 2 h; (n=3); assay type: ADME, organism-based, Female gonad; conditions: in vivo; how it was run: as §2
[8] = Biodistribution of [18F]-FEDPN in rat thymus after 2 hr when given in tail vein; (n=5); assay type: ADME, organism-based; conditions: in vivo, iv
How it was run: (§4)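 Immature female Sprague–Dawley rats (<25 days old) anesthetized with isoflurane/O2. Given 20 µCi tracer by tail vein in 150 µL of 20% ethanol/saline. […] Killed at 30 min, 1 h or 2 h. Blood and organs blotted, weighed and gamma-counted against a standard dilution of the injectate. Reported as %ID/g ± SD, n=5.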

[9] = Biodistribution of [18F]FEDPN in beta estrogen receptor knock out mouse uterus after 30 min; (n=3); assay type: ADME, organism-based; conditions: in vivo, 0.5 h
How it was run: (§5)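 αERKO and βERKO mice were fed estrogen-free chow and staged by daily vaginal smears. Mice in a nonestrous stage each received 11 µCi tracer in 130 µL 10% ethanol/saline. Organs were taken at 30 min, 1 h or 2 h and gamma-counted. Uptake is expressed as %ID/g ± SD, three animals per point.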

[10] = Biodistribution of [18F]FEDPN in alpha estrogen receptor knock out mouse liver after 30 min; (n=3); assay type: ADME, organism-based; conditions: in vivo, 0.5 h; how it was run: as §3
[11] = Biodistribution of [18F]-FEDPN in rat blood after 1 hr when given in tail vein; (n=5); assay type: ADME, organism-based; conditions: in vivo, iv; how it was run: as §4
[12] = Biodistribution of [18F]FEDPN in beta estrogen receptor knock out mouse uterus after 1 h; (n=3); assay type: ADME, organism-based; conditions: in vivo; how it was run: as §5
[13] = Biodistribution of [18F]FEDPN in alpha estrogen receptor knock out mouse blood after 2 h; (n=3); assay type: ADME, organism-based; conditions: in vivo; how it was run: as §3
[14] = Biodistribution of [18F]FEDPN in beta estrogen receptor knock out mouse muscle after 2 h; (n=3); assay type: ADME, organism-based, Muscle tissue; conditions: in vivo; how it was run: as §2
[15] = Biodistribution of [18F]FEDPN in beta estrogen receptor knock out mouse brain after 1 h; (n=3); assay type: ADME, organism-based; conditions: in vivo; how it was run: as §2
[16] = Biodistribution of [18F]FEDPN in beta estrogen receptor knock out mouse bone after 2 h; (n=3); assay type: ADME, organism-based, Bone element; conditions: in vivo; how it was run: as §2
[17] = Biodistribution of [18F]FEDPN in alpha estrogen receptor knock out mouse muscle after 1 h; (n=3); assay type: ADME, organism-based, Muscle tissue; conditions: in vivo; how it was run: as §2
[18] = Biodistribution of [18F]FEDPN in alpha estrogen receptor knock out mouse lung after 2 h; (n=3); assay type: ADME, organism-based; conditions: in vivo; how it was run: as §2
[19] = Biodistribution of [18F]FEDPN in alpha estrogen receptor knock out mouse kidney after 2 h; (n=3); assay type: ADME, organism-based; conditions: in vivo; how it was run: as §3
[20] = Biodistribution of [18F]FEDPN in rat bone after 30 min when given in tail vein; (n=5); assay type: ADME, organism-based, Bone element; conditions: in vivo, iv, 0.5 h; how it was run: as §1
[21] = Biodistribution of [18F]-FEDPN in rat uterus after 2 h when given in tail vein; (n=5); assay type: ADME, organism-based; conditions: in vivo, iv; how it was run: as §4
[22] = Biodistribution of [18F]FES in beta estrogen receptor knock out mouse ovaries after 30 min; (n=3); assay type: ADME, organism-based, Female gonad; conditions: in vivo, 0.5 h
[23] = Biodistribution of [18F]FES in beta estrogen receptor knock out mouse bone after 30 min; (n=3); assay type: ADME, organism-based, Bone element; conditions: in vivo, 0.5 h
[24] = Biodistribution of [18F]FES in alpha estrogen receptor knock out mouse bone after 1 h; (n=3); assay type: ADME, organism-based, Bone element; conditions: in vivo
How it was run: (§6)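 Female αERKO mice were rested 48 h after shipping and fed estrogen-free chow. They were staged by daily vaginal smears and studied in diestrus. Each received 13 µCi [18F]FES in 100 µL 10% ethanol/saline and was sacrificed at 30 min, 1 h or 2 h (n = 3 per time). Tissue uptake is given as %ID/g ± SD.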

[25] = Biodistribution of [18F]-FES in alpha estrogen receptor knock out mouse muscle after 1 h; (n=3); assay type: ADME, organism-based, Muscle tissue; conditions: in vivo; how it was run: as §6
[26] = Biodistribution of [18F]FES in alpha estrogen receptor knock out mouse heart after 30 min; (n=3); assay type: ADME, organism-based; conditions: in vivo, 0.5 h; how it was run: as §6
[27] = Biodistribution of [18F]FES in alpha estrogen receptor knock out mouse spleen after 2 h; (n=3); assay type: ADME, organism-based; conditions: in vivo
[28] = Biodistribution of [18F]FES in alpha estrogen receptor knock out mouse uterus after 1 h; (n=3); assay type: ADME, organism-based; conditions: in vivo
[29] = Biodistribution of [18F]FES in alpha estrogen receptor knock out mouse muscle after 30 min; (n=3); assay type: ADME, organism-based, Muscle tissue; conditions: in vivo, 0.5 h
[30] = Biodistribution of [18F]FES in beta estrogen receptor knock out mouse heart after 2 h; (n=3); assay type: ADME, organism-based; conditions: in vivo
[31] = Biodistribution of [18F]-FES in alpha estrogen receptor knock out mouse liver after 1 h; (n=3); assay type: ADME, organism-based; conditions: in vivo; how it was run: as §6
[32] = Biodistribution of [18F]FES in alpha estrogen receptor knock out mouse ovaries after 1 h; (n=3); assay type: ADME, organism-based, Female gonad; conditions: in vivo; how it was run: as §6
[33] = Biodistribution of [18F]FES in alpha estrogen receptor knock out mouse lung after 1 h; (n=3); assay type: ADME, organism-based; conditions: in vivo
[34] = Biodistribution of [18F]FES in alpha estrogen receptor knock out mouse spleen after 1 h; (n=3); assay type: ADME, organism-based; conditions: in vivo
[35] = Biodistribution of [18F]-FES in alpha estrogen receptor knock out mouse kidney after 2 h; (n=3); assay type: ADME, organism-based; conditions: in vivo
How it was run: (§7)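 Female αERKO mice rested 48 h after shipping and fed estrogen-free chow. Estrous stage was checked by daily vaginal smears, and mice were used in diestrus. Each received 13 µCi [18F]FES in 100 µL 10% ethanol/saline. Animals were sacrificed at 30 min, 1 h or 2 h (n = 3 each). Tissue uptake is reported as %ID/g ± SD.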

[36] = Biodistribution of [18F]-FES in alpha estrogen receptor knock out mouse bone after 30 min; (n=3); assay type: ADME, organism-based, Bone element; conditions: in vivo, 0.5 h; how it was run: as §7

- Biodistribution [1]: 1.82 %ID/g
- Biodistribution [2]: 0.44 %ID/g
- Biodistribution [3]: 4.13 %ID/g
- Biodistribution [4]: 0.12 %ID/g
- Biodistribution [5]: 4.83 %ID/g
- Biodistribution [6]: 0.52 %ID/g
- Biodistribution [7]: 0.28 %ID/g
- Biodistribution [8]: 0.08 %ID/g
- Biodistribution [9]: 1.85 %ID/g
- Biodistribution [10]: 3.7 %ID/g
- Biodistribution [11]: 0.55 %ID/g
- Biodistribution [12]: 0.54 %ID/g
- Biodistribution [13]: 0.23 %ID/g
- Biodistribution [14]: 0.27 %ID/g
- Biodistribution [15]: 0.47 %ID/g
- Biodistribution [16]: 5.15 %ID/g
- Biodistribution [17]: 0.59 %ID/g
- Biodistribution [18]: 0.75 %ID/g
- Biodistribution [19]: 1.94 %ID/g
- Biodistribution [20]: 2.12 %ID/g
- Biodistribution [21]: 0.28 %ID/g
Compound: N#C[C@H](c1ccc(O)cc1)[C@@H](CCF)c1ccc(O)cc1

- Biodistribution [22]: 6.54 %ID/g
- Biodistribution [23]: 1.28 %ID/g
- Biodistribution [24]: 0.24 %ID/g
- Biodistribution [25]: 0.18 %ID/g
- Biodistribution [26]: 0.62 %ID/g
- Biodistribution [27]: 0.18 %ID/g
- Biodistribution [28]: 0.82 %ID/g
- Biodistribution [29]: 0.77 %ID/g
- Biodistribution [30]: 0.2 %ID/g
- Biodistribution [31]: 5.24 %ID/g
- Biodistribution [32]: 0.49 %ID/g
- Biodistribution [33]: 0.39 %ID/g
- Biodistribution [34]: 0.19 %ID/g
- Biodistribution [35]: 0.72 %ID/g
- Biodistribution [36]: 0.44 %ID/g
Compound: C[C@]12CC[C@@H]3c4ccc(O)cc4CC[C@H]3[C@@H]1C[C@@H](F)[C@@H]2O [FLUOROESTRADIOL]
